Experimental data from ChEMBL document CHEMBL4834412, “2,4,5-Trisubstituted Pyrimidines as Potent HIV-1 NNRTIs: Rational Design, Synthesis, Activity Evaluation, and Crystallographic Studies” (J Med Chem, 2021).

Key:
[1] = tested on: Human immunodeficiency virus 1; experiment: Antiviral activity against HIV-1 harboring RT Y188L mutant infected in human MT4 cells assessed as protection against virus-induced cytopathogenicity after 5 days by MTT assay; assay type: functional, organism-based; conditions: Human immunodeficiency virus 1, MT4, 120 h
[2] = tested on: Human immunodeficiency virus 1; experiment: Antiviral activity against HIV-1 harboring RT L100I mutant infected in human MT4 cells assessed as protection against virus-induced cytopathogenicity after 5 days by MTT assay; assay type: functional, organism-based; conditions: Human immunodeficiency virus 1, MT4, 120 h
[3] = tested on: Human immunodeficiency virus 1; experiment: Antiviral activity against HIV-1 harboring RT Y181C mutant infected in human MT4 cells assessed as protection against virus-induced cytopathogenicity after 5 days by MTT assay; assay type: functional, organism-based; conditions: Human immunodeficiency virus 1, MT4, 120 h
[4] = tested on: Human immunodeficiency virus 1; experiment: Antiviral activity against HIV-1 harboring RT F227L/V106A mutant infected in human MT4 cells assessed as protection against virus-induced cytopathogenicity after 5 days by MTT assay; assay type: functional, organism-based; conditions: Human immunodeficiency virus 1, MT4, 120 h
[5] = tested on: Human immunodeficiency virus 1; experiment: Antiviral activity against HIV-1 harboring RT K103N mutant infected in human MT4 cells assessed as protection against virus-induced cytopathogenicity after 5 days by MTT assay; assay type: functional, organism-based; conditions: Human immunodeficiency virus 1, MT4, 120 h
[6] = tested on: Human immunodeficiency virus 1; experiment: Antiviral activity against NNRTI-resistant HIV-1 RES056 harboring RT K103N/Y181C mutant infected in human MT4 cells assessed as protection against virus-induced cytopathogenicity after 5 days by MTT assay; assay type: functional, organism-based; conditions: Human immunodeficiency virus 1, RES056, MT4, 120 h
[7] = tested on: Human immunodeficiency virus 1; experiment: Antiviral activity against HIV-1 strain IIIB infected in human MT4 cells assessed as protection against virus-induced cytopathicity after 5 days by MTT assay; assay type: functional, organism-based; conditions: Human immunodeficiency virus 1, IIIB, MT4, 120 h
[8] = tested on: Human immunodeficiency virus 2; experiment: Antiviral activity against HIV-2 ROD infected in human MT4 cells assessed as protection against virus-induced cytopathogenicity after 5 days by MTT assay; conditions: Human immunodeficiency virus 2, ROD, MT4, 120 h
[9] = tested on: Human immunodeficiency virus 1; experiment: Antiviral activity against HIV-1 harboring RT E138K mutant infected in human MT4 cells assessed as protection against virus-induced cytopathogenicity after 5 days by MTT assay; assay type: functional, organism-based; conditions: Human immunodeficiency virus 1, MT4, 120 h
[10] = Acute toxicity in Kunming mouse assessed as toxic symptoms at 2000 mg/kg, po single dose measured up to 2 weeks; assay type: organism-based; conditions: in vivo, 336 h
In short: (§1)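 Kunming mice, 20 total, randomly split into two groups: vehicle control (0 mg/kg) or single oral 2000 mg/kg dose on day 1. Animals observed for toxic symptoms and mortality over the following two weeks; body weight tracked and expressed as relative change.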

[11] = Tmax in Sprague-Dawley rat at 20 mg/kg, po; assay type: ADME, organism-based; conditions: in vivo
In short: (§2)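 Sprague Dawley rats given a single 2 mg/kg intravenous or 20 mg/kg oral dose. Plasma concentration–time profiles followed. PK parameters reported as mean ± SD, n = 3.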

[12] = Acute toxicity in Kunming mouse assessed as body weight change at 2000 mg/kg, po single dose measured up to 2 weeks; assay type: organism-based; conditions: in vivo, 336 h; in short: as §1
[13] = Tmax in Sprague-Dawley rat at 2 mg/kg, iv; assay type: ADME, organism-based; conditions: in vivo; in short: as §2
[14] = Acute toxicity in Kunming mouse assessed as mortality at 2000 mg/kg, po single dose measured up to 2 weeks; assay type: organism-based; conditions: in vivo, 336 h; in short: as §1

**Q.** Which results are given for `Cc1cc(C#N)cc(C)c1Oc1nc(NC2CCN(Cc3ccc(S(C)(=O)=O)cc3)CC2)ncc1-c1ccco1`?
**A.** EC50 [1]: 28.8 nM; EC50 [2]: 20.4 nM; EC50 [3]: 26.4 nM; EC50 [4]: 110 nM; EC50 [5]: 5.92 nM; EC50 [6]: 233 nM; EC50 [7]: 4.52 nM; EC50 [8]: > 7460 nM; EC50 [9]: 27.4 nM

**Q.** Which EC50 [1] does the source give for `Cc1cc(C#N)cc(C)c1Oc1nc(NC2CCN(Cc3ccc(S(N)(=O)=O)cc3)CC2)ncc1-c1ccsc1` here?
**A.** The EC50 was 30.3 nM.

**Q.** What about the EC50 [2] of the same compound?
**A.** The EC50 was 15.4 nM.

**Q.** What about the EC50 [3] of the same compound?
**A.** The EC50 was 12.3 nM.

**Q.** What about the EC50 [4] of the same compound?
**A.** The EC50 was 85.3 nM.

**Q.** And the EC50 [5]?
**A.** Its EC50 is 4.7 nM.

**Q.** What about the EC50 [6] of the same compound?
**A.** The EC50 was 209 nM.

**Q.** What about the EC50 [7] of the same compound?
**A.** Its EC50 is 5.09 nM.

**Q.** And the EC50 [8]?
**A.** The EC50 was > 6120 nM.

**Q.** And the EC50 [9]?
**A.** Its EC50 is 19.7 nM.

**Q.** With `Cc1cc(/C=C/C#N)cc(C)c1Oc1nc(NC2CCN(Cc3ccc(C(N)=O)cc3)CC2)ncc1-c1ccc(F)nc1` as the compound, how does the EC50 [1] read?
**A.** The EC50 was 30.1 nM.

**Q.** What about the EC50 [2] of the same compound?
**A.** Its EC50 is 5.76 nM.

**Q.** And the EC50 [3]?
**A.** Its EC50 is 10.3 nM.

**Q.** And the EC50 [4]?
**A.** Its EC50 is 27.5 nM.

**Q.** And the EC50 [5]?
**A.** Its EC50 is 5.97 nM.

**Q.** And the EC50 [6]?
**A.** Its EC50 is 20.4 nM.

**Q.** What about the EC50 [7] of the same compound?
**A.** Its EC50 is 4.56 nM.

**Q.** What about the EC50 [9] of the same compound?
**A.** Its EC50 is 11.7 nM.

**Q.** What does the source list for `Cc1cc(C#N)cc(C)c1Oc1nc(NC2CCN(Cc3ccc(C(N)=O)cc3)CC2)ncc1-c1ccncc1`?
**A.** Activity [10]: Non-Toxic; EC50 [1]: 6.79 nM; EC50 [2]: 4.26 nM; EC50 [3]: 6.79 nM; EC50 [4]: 10.4 nM; EC50 [5]: 3.79 nM; EC50 [6]: 24.4 nM; Tmax [11]: 60 min; EC50 [7]: 3.75 nM; Activity [12]: Non-Toxic; Tmax [13]: 19.8 min; Activity [14]: Non-Toxic; EC50 [8]: > 36000 nM; EC50 [9]: 10.9 nM

**Q.** For `Cc1cc(C#N)cc(C)c1Oc1nc(NC2CCN(Cc3ccc(C(N)=O)cc3)CC2)ncc1-c1ccoc1`, which EC50 [1] is on record?
**A.** The EC50 was 21.1 nM.

**Q.** What about the EC50 [2] of the same compound?
**A.** The EC50 was 10.1 nM.

**Q.** What about the EC50 [3] of the same compound?
**A.** Its EC50 is 9.81 nM.

**Q.** And the EC50 [4]?
**A.** The EC50 was 307 nM.

**Q.** What about the EC50 [5] of the same compound?
**A.** Its EC50 is 3.44 nM.

**Q.** And the EC50 [6]?
**A.** Its EC50 is 108 nM.

**Q.** And the EC50 [7]?
**A.** Its EC50 is 3.4 nM.

**Q.** And the EC50 [8]?
**A.** Its EC50 is > 182000 nM.

**Q.** And the EC50 [9]?
**A.** Its EC50 is 11.2 nM.

**Q.** With `Cc1cc(C#N)cc(C)c1Oc1nc(NC2CCN(Cc3ccc(S(N)(=O)=O)cc3)CC2)ncc1-c1cccs1` as the compound, how does the EC50 [1] read?
**A.** Its EC50 is 9.31 nM.

**Q.** And the EC50 [2]?
**A.** The EC50 was 5.92 nM.

**Q.** What about the EC50 [3] of the same compound?
**A.** Its EC50 is 10.7 nM.

**Q.** And the EC50 [4]?
**A.** The EC50 was 30.2 nM.

**Q.** What about the EC50 [5] of the same compound?
**A.** The EC50 was 5.39 nM.

**Q.** What about the EC50 [6] of the same compound?
**A.** Its EC50 is 103 nM.

**Q.** What about the EC50 [7] of the same compound?
**A.** The EC50 was 4.57 nM.

**Q.** And the EC50 [8]?
**A.** Its EC50 is ≥ 33400 nM.

**Q.** What about the EC50 [9] of the same compound?
**A.** The EC50 was 7.71 nM.
